Assay results from publication PMC8906099 (Current Research in Parasitology & Vector-borne Diseases, 2021).
In brackets after ≈: the same amount, converted by molar mass. Like-named read-outs stand apart in the source and are kept apart here.

Experiments:
[1] = Cytotoxicity in infected C2C12 cells after 72 h; format: cell-based, murine; settings: mouse
Summary of the method: (§1)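 C2C12 cells were infected with trypomastigotes (1:15) together with test compound (0.19–100 μM, 0.1% DMSO) for 72 h at 37 °C, 5% CO2. Host nuclei were counted by DAPI high-content imaging. Viability was the cell count relative to the DMSO-control mean. CC50 came from sigmoid fits. SI = CC50/IC50 against intracellular amastigotes of the same strain at 72 h.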

[2] = Cytotoxicity in non-infected cells; format: cell-based, murine; settings: mouse, non-infected C2C12 cells
Summary of the method: (§2)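 Non-infected C2C12 cells (5 × 10^4 per well) were plated for 24 h. Test compound (0.19–100 μM, 2-fold, 0.1% DMSO) was then added for 72 h at 37 °C. Controls were untreated, DMSO 0.4% and Triton 15%. After a PBS wash, MTT (2 mg/ml) was added for 4 h, and absorbance was read at 450 nm (reference 620 nm). CC50 came from sigmoid fits. SI = CC50/IC50 against CA-I/72 amastigotes at 72 h.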

[3] = Cytotoxicity in non-infected cells; format: cell-based, monkey; settings: monkey, non-infected LLC-MK2 cells
Summary of the method: (§3)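 LLC-MK2 monkey kidney cells, grown in RPMI with 10% FBS at 37 °C and 5% CO2, were plated and after 24 h exposed to test compound (0.19–100 μM, 2-fold dilutions, 0.1% DMSO) for 72 h at 37 °C. Controls were untreated cells, 0.4% DMSO and 15% Triton. After a PBS wash, MTT (2 mg/ml) was added for 4 h, and absorbance read at 450/620 nm. SI is CC50 divided by the 72 h CA-I/72 intracellular amastigote IC50.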

[4] = test system: trypomastigotes of T. cruzi (Sylvio X10/4 strain); assay: Trypanocidal activity against trypomastigotes; format: cell-based; settings: Trypanosoma cruzi, 72 h, read-out: IC50 ± SD, trypomastigotes
Summary of the method: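 Sylvio X10/4 trypomastigotes were taken from amastigote culture supernatant and seeded at 1 × 10^6 per well. Test compound was added at 0.19–100 μM (0.1% DMSO), with benznidazole (0.019–10 μM) and DMSO controls. Incubation was 72 h at 37 °C, 5% CO2. Viability was read with resazurin (40 μM in PBS), fluorescence 530/630 nm. IC50 came from sigmoid dose–response fits.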

[5] = test system: amastigotes of T. cruzi Sylvio X10/4 strain; assay: Trypanocidal activity against intracellular amastigotes in C2C12 cells; format: cell-based; settings: Trypanosoma cruzi, C2C12, 72 h, read-out: IC50 ± SD, amastigotes
Summary of the method: (§4)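 Trypomastigotes from C2C12 co-culture (DMEM, 10% FBS, 25 mM HEPES, pH 7.2) were seeded with C2C12 cells at a 1:15 infection rate. Test compound (0.19–100 μM, 2-fold, 0.1% DMSO) was added at the start. After 72 h at 37 °C, 5% CO2, cells were stained with DAPI 2 h and imaged confocally. Amastigote and host nuclei were told apart by size. IC50 came from sigmoid fits of the infection ratio normalised to controls. Mean ± SD, three experiments in triplicate.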

[6] = test system: amastigotes of T. cruzi CA-I/72 strain; assay: as above; format: cell-based; settings: Trypanosoma cruzi, C2C12, 72 h, read-out: IC50 ± SD, amastigotes
Summary of the method: as §4

[7] = test system: amastigotes of T. cruzi Brazil strain; assay: as above; format: cell-based; settings: Trypanosoma cruzi, C2C12, 72 h, read-out: IC50 ± SD, amastigotes
Summary of the method: as §4

[8] = test system: intracellular amastigotes of T. cruzi CA-I/72 strain; assay: Time-course study against intracellular amastigotes; format: cell-based; settings: Trypanosoma cruzi
Summary of the method: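 CA-I/72 trypomastigotes were incubated with C2C12 cells for 48 h to form intracellular amastigotes. Test compound was then added (0.19–100 μM, 2-fold, 0.1% DMSO), with benznidazole and DMSO controls. Incubation ran 8, 12, 24 or 48 h at 37 °C, 5% CO2. Growth inhibition was read by DAPI high-content imaging. IC50 came from sigmoid fits of the normalised infection ratio. Time trend was tested by linear regression and ANOVA.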

female BALB/c mice = assay: Acute oral toxicity test in mice; format: in vivo; settings: for DA/TA (dead animals/total animals) / Mortality / Signs of toxicity: 14 days
Summary of the method: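 Six-week-old female BALB/c mice (25–30 g), five per group. Single oral dose of 300 or 1,000 mg/kg test compound in Tween 80/ethanol/water (7:3:90), with a vehicle group. Clinical signs (ataxia, tremor, salivation, ptosis, seizures and others) watched continuously for 1 h, periodically over 24 h, then daily to day 14. Mortality recorded.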

[9] = test system: amastigotes of T. cruzi Sylvio X10/7 strain; assay: Trypanocidal activity against intracellular amastigotes in C2C12 cells; format: cell-based, Trypanosoma cruzi; settings: Trypanosoma cruzi, C2C12, 72 h, read-out: IC50 ± SD, amastigotes, Sylvio X10/7 strain, 72 h incubation
Summary of the method: as §4

[10] = Time-course cytotoxicity in infected C2C12 cells; format: cell-based, murine; settings: mouse
Summary of the method: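 This uses the CA-I/72 time-course infection format: a 48 h pre-infection of C2C12 cells, then test compound at 0.19–100 μM for 8, 12, 24 or 48 h, with DAPI imaging. Host viability was the total host cell count divided by the mean count of 0.1% DMSO controls. CC50 came from sigmoid fits. SI = CC50/IC50 against amastigotes at the matching time.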

infected C2C12 cells = assay: Cytotoxicity in infected C2C12 cells after 72 h; format: cell-based, murine; settings: 72 h
Summary of the method: as §1

[11] = test system: several Streptococcus species; settings: ref Vieira et al., 2018; cited from earlier work
non-infected C2C12 cells = assay: Cytotoxicity in non-infected cells; format: cell-based, murine; settings: non-infected C2C12 CC50 / IC50 amastigotes CA-I/72 strain, 72 h
Summary of the method: as §2

[12] = test system: non-infected LLC-MK2 cells; assay: Cytotoxicity in non-infected cells; format: cell-based, monkey; settings: non-infected LLC-MK2 CC50 / IC50 amastigotes CA-I/72 strain, 72 h
Summary of the method: as §3

[13] = C2C12 cells infected with T. cruzi Brazil strain
[14] = C2C12 cells infected with T. cruzi CA-I/72 strain
[15] = C2C12 cells infected with T. cruzi Sylvio X10/4 strain
[16] = C2C12 cells infected with T. cruzi Sylvio X10/7 strain

Row | Structure (SMILES) | CC50 at 72 h [1, 13] [µM] | CC50 at 72 h [1, 14] [µM] | CC50 at 72 h [1, 15] [µM] | CC50 at 72 h [1, 16] [µM] | CC50 at 72 h [2] [µM] | CC50 at 72 h [3] [µM] | IC50 [4] [µM] | IC50 [5] [µM] | IC50 [6] [µM] | IC50 [7] [µM] | IC50 ([8]; 8 h, read-out: IC50 ± SD) [µM] | IC50 ([8]; 12 h, read-out: IC50 ± SD) [µM] | IC50 ([8]; 24 h, read-out: IC50 ± SD) [µM] | IC50 ([8]; 48 h, read-out: IC50 ± SD) [µM] | IC50 [9] [µM] | CC50 at 8 h [10] [µM] | CC50 at 12 h [10] [µM] | CC50 at 24 h [10] [µM] | CC50 at 48 h [10] [µM] | also measured
1 | COc1cc(/C=C/C(=O)CC(=O)/C=C/c2ccc(O)c(OC)c2)ccc1O [CUR, reference compound] | 2.36 ± 1.24 | 6.71 ± 0.7 | 1.91 ± 0.02 | 3.37 ± 1.33 | 18 ± 0.42 | 32.5 ± 0.49 | 9.89 ± 0.51 | 20 ± 2.61 | 2.71 ± 0.47 | 11.2 ± 1.05 | > 100 | > 100 | 51.6 ± 1.26 | 2.25 ± 0.65 | 11.6 ± 4.93 | 60.3 ± 1.54 | 9.95 ± 1.17 | 1.88 ± 0.17 | 0.47 ± 0.09 | Acute toxicity (general signs of toxicity or mortality) (female BALB/c mice; oral doses 300 and 1,000 mg/kg, 14-day period): no toxic effects; DA/TA (dead animals/total animals) (female BALB/c mice; single oral dose 300 mg/kg): 0/5; Mortality (female BALB/c mice; single oral dose 300 mg/kg): 0%; Signs of toxicity (female BALB/c mice; single oral dose 300 mg/kg): None; DA/TA (dead animals/total animals) (female BALB/c mice; single oral dose 1,000 mg/kg): 0/5; Mortality (female BALB/c mice; single oral dose 1,000 mg/kg): 0%; Signs of toxicity (female BALB/c mice; single oral dose 1,000 mg/kg): None
2 | COc1ccc(/C=C/C(=O)/C=C/c2ccc(OC)cc2)cc1 [DBA 2, (1E,4E)-1,5-bis(4-methoxyphenyl)penta-1,4-dien-3-one] | 5.15 ± 0.13 | 4.3 ± 1.22 | 2.54 ± 1.86 | 0.9 ± 1.2 | 35.5 ± 0.5 | 31.4 ± 1.2 | 29.8 ± 2.12 | 46.6 ± 0.48 | 17.5 ± 1.06 | 51.6 ± 4.9 | > 100 | > 100 | > 100 | > 100 | 0.48 ± 0.02 | 40.7 ± 1.07 | 3.03 ± 0.79 | 0.33 ± 0.41 | 0.02 ± 0.03 | SI (CC50/IC50) (infected C2C12 cells; infected C2C12, Brazil strain): 0.10; SI (CC50/IC50) (infected C2C12 cells; infected C2C12, CA-I/72 strain): 0.24; SI (CC50/IC50) (infected C2C12 cells; infected C2C12, Sylvio X10/4 strain): 0.05; SI (CC50/IC50) (infected C2C12 cells; infected C2C12, Sylvio X10/7 strain): 1.87; MIC [11]: 100 mg/L (≈ 340 µM); SI (CC50/IC50) (non-infected C2C12 cells): 2.03; SI (CC50/IC50) [12]: 1.79; IC50 ([8]; read-out: IC50 over the incubation times evaluated): > 100 µM
